In ChEMBL document CHEMBL1138733, “Chimeric cyclodepsipeptides as mimetics for the anthelmintic PF1022A” (2004):

Legend:
Haemonchus contortus [1] = experiment: anthelmintic activity as the eggs per gram of faeces in sheep infected with 5000 Haemonchus contortus L3 larvae at 0.01 mg/kg
Bos taurus [2] = experiment: anthelmintic activity as the percent reduction in faecal egg count in sheep infected with 5000 Haemonchus contortus L3 larvae at 0.1 mg/kg; type: functional, Ovis aries, Feces
Outline: (§1)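 Merino or Schwarzkopf sheep (25–35 kg) infected with 5000 H. contortus L3, dosed after the pre-patency period, orally in gelatine capsules or intravenously. Faecal egg counts by Wetzel-modified McMaster method, per gram of fresh faeces, at regular intervals before and after treatment. Activity as eggs per gram and percent reduction versus pretreatment. Untreated controls sampled at matching times.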

Bos taurus [3] = experiment: anthelmintic activity as the eggs per gram of faeces in sheep infected with 5000 Haemonchus contortus L3 larvae at 0.1 mg/kg; type: functional, Ovis aries, Feces
Outline: as §1

Haemonchus contortus [4] = experiment: anthelmintic activity as the percent reduction in faecal egg count in sheep infected with 5000 Haemonchus contortus L3 larvae at 0.01 mg/kg

SMILES | Activity (Haemonchus contortus [1]) [eggs/g] | Reduction (Bos taurus [2]) [%] | Activity (Bos taurus [3]) [eggs/g] | Reduction (Haemonchus contortus [4]) [%]
CC(C)C[C@H]1C(=O)O[C@H](Cc2ccccc2)C(=O)N(C)[C@@H](CC(C)C)C(=O)O[C@H](C)C(=O)N(C)[C@@H](CC(C)C)C(=O)O[C@H](Cc2ccccc2)C(=O)N(C)[C@@H](CC(C)C)C(=O)O[C@H](C)C(=O)N1C | 573 | 100 | 0 | 43
CC(C)C[C@H]1C(=O)O[C@H](Cc2ccccc2)C(=O)N(C)[C@@H](CC(C)C)C(=O)O[C@H](C)C(=O)N(C)[C@@H](CC(C)C)C(=O)N2CCC[C@@H]2C(=O)N2CCC[C@H]2C(=O)O[C@H](C)C(=O)N1C | 50 | – | – | 98
CC(C)C[C@H]1C(=O)N[C@H]2CCC3SC[C@@H](C(=O)O[C@H](C)C(=O)N(C)[C@@H](CC(C)C)C(=O)O[C@H](Cc4ccccc4)C(=O)N(C)[C@@H](CC(C)C)C(=O)O[C@H](C)C(=O)N1C)N3C2=O (stereo partly drawn) | 83 | – | – | 95
